Data as given in PubChem BioAssay.
Active and inactive are the calls of the source.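 How the source made its calls, unless noted: active means NADPH fluorescence slope more negative than the mean of all samples by about 3 SD, 99.7% confidence; inactive means the rest.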

Legend:
[1] = inhibitors of TNFa-induced NFkB p65 translocation, primary screen, imaging, HUVEC, MLSMR starter and 10KST1 sets (AID 438;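 active means inhibition above 20% together with a positive visual image hit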;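 further: compound added about 3h40 before a 20 min TNFalpha stimulation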;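 on inhibition: signal is the nuclear over cytoplasmic p65 intensity ratio per well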); conditions: HUVEC TNFa-induced p65 nuclear translocation; cell count: measured here: nuclei count (cytotoxicity indicator), at 2.08 µM; inhibition: at 2 µM, stronger effect = higher value, 0% TNFa-plus-vehicle, 100% no-TNFa wells
[2] = endothelial E-selectin expression blockers – imaging, HUVEC, immunofluorescence, MLSMR starter and 10KST1 sets, primary screen (AID 487;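 active means visually confirmed hit in the image check and inhibition above 20%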;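 on inhibition: signal is fraction of cell area covered by stained E-selectin grains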;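 on nuclei count: 100% = median nuclei count of all wells on the same plate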); conditions: HUVEC TNFalpha-induced E-selectin immunofluorescence imaging, at 2 µM; inhibition: stronger effect = higher value; nuclei count: measured here: cell number, toxicity
[3] = Primary imaging screen for DUSP6 inhibitors that restore phospho-Erk in transfected HeLa cells, chemical complementation (AID 609;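 active means compounds giving at least 50% inhibition in the cell-based MKP-3 phosphatase rescue imaging test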;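 on inhibition: phospho-Erk level distribution per well compared with pooled transfected vehicle control wells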); conditions: HeLa MKP-3 transfected, phospho-Erk imaging KS statistic, at 10 µM, cells stimulated with TPA for 15 min
[4] = biological target: Dual specificity protein phosphatase 6 (Homo sapiens) (UniProt Q16828); experiment: as above; conditions: HeLa MKP-3 transfected, phospho-Erk imaging KS statistic; at 10 µM; stronger effect = higher value; cells stimulated with TPA for 15 min
[5] = biological target: Voltage-gated potassium channel subunit beta-2 (Rattus norvegicus) (UniProt P62483); experiment: inhibitors of rat Kvbeta2 reductase activity – biochemical, NADPH fluorescence, primary screen (AID 622;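 active means fluorescence slope higher than the sample average by over 3 SD, cut at about -0.22 in these data, passing the limit was not always enough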;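 further: slope of raw intensity against log time taken from 70 to 1610 s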); conditions: recombinant KvBeta, 4-cyanobenzaldehyde reduction, at 10 µM, stronger effect = higher value
[6] = biological target: Voltage-gated potassium channel subunit beta-2 (Rattus norvegicus) (UniProt P62483); experiment: enhancers of rat Kvbeta2 NADPH turnover – biochemical, NADPH fluorescence, primary screen (AID 623); conditions: Recombinant KvBeta, NADPH fluorescence decrease slope, 10 min; at 10 µM; stronger effect = lower value;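 further: fluorescence intensity change per second fitted from 20 to 320 s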
[7] = biological target: Muscarinic acetylcholine receptor M4 (Homo sapiens) (UniProt P08173); experiment: M4-linked GIRK flux change, two-sided – cell-based, HEK293 M4/GIRK, thallium flux, BTC-AM, M4 allosteric agonist project, primary screen (AID 625;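 active means fluorescence slope after compound addition differing from the mean of all tested samples at 99.7% confidence, mostly higher but some lower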;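 further: thallium influx through GIRK channels coupled to M4 in HEK293 cells with BTC-AM dye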); conditions: at 10 µM, actives lie on both sides
Procedure, shortened: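 Material: HEK293 cells with M4 receptor and GIRK channels; Times: cells overnight at 37 °C, BTC-AM loading 1 h, reads 2 min total; Technique: kinetic BTC-AM fluorescence sampled at 1 Hz, 10 s pre-addition baseline; Read-out basis: slope over 15–24 s of trace normalized to starting intensity; Controls: carbachol positive, DMSO negative.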

[8] = inhibitors of larval lipid processing in zebrafish, primary screen, whole organism, PED6 fluorescence, gall bladder and intestine (AID 686;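 active means a full or partial loss of lipid-probe fluorescence in the fish gall bladder, intestine or both, judged by eye; inactive means no fluorescence loss, or compound toxic to the fish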;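 further: larvae 5 to 7 days old with five fish per well; signal comes from phospholipase A2 cleavage of quenched PED6 carried via bile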); conditions: Zebrafish larvae PED6 lipid processing, fluorescence scoring; screened at 20 µM (by protocol)
Procedure, shortened: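 Incubation: overnight exposure of larvae to compound plus PED6 / Test system: live zebrafish larvae aged 5-7 days, whole organism / Amount: 5 larvae per well / Read-out basis: visual per-well fluorescence inhibition score / Signal: visual fluorescence microscopy scoring of gall bladder, gut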

[9] = loss of swimming-algae plug formation – whole organism, Chlamydomonas reinhardtii, WT vs cilia-less mutant, absorbance, 96-well, primary screen (AID 463189;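 active means inhibition at or above 50% relative to wild type and mutant plate controls; inactive means inhibition below 50%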;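 further: 0% = wild type cc124 cells in DMSO and 100% = ciliumless bld1 mutant cells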); conditions: Chlamydomonas reinhardtii gravitaxis, OD600 absorbance, 2 days; at 10 µM; stronger effect = higher value
[10] = measured here: cell density z-score
[11] = measured here: nuclear c-Myc green intensity z-score
[12] = measured here: nuclear pErk red intensity z-score, stronger effect = higher value

Sequence of Voltage-gated potassium channel subunit beta-2 (Rattus norvegicus) (P62483 whole entry, looked up): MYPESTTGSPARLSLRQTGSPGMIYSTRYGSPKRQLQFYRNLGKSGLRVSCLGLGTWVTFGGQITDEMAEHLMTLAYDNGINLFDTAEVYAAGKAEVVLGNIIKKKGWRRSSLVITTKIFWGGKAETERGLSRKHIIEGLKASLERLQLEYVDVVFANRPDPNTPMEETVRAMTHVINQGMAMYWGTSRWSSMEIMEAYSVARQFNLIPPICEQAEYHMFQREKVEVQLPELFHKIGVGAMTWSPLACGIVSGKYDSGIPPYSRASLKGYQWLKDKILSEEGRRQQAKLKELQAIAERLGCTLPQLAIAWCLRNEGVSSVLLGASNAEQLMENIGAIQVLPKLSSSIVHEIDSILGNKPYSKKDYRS
Sequence of Muscarinic acetylcholine receptor M4 (Homo sapiens) (P08173 whole entry, looked up): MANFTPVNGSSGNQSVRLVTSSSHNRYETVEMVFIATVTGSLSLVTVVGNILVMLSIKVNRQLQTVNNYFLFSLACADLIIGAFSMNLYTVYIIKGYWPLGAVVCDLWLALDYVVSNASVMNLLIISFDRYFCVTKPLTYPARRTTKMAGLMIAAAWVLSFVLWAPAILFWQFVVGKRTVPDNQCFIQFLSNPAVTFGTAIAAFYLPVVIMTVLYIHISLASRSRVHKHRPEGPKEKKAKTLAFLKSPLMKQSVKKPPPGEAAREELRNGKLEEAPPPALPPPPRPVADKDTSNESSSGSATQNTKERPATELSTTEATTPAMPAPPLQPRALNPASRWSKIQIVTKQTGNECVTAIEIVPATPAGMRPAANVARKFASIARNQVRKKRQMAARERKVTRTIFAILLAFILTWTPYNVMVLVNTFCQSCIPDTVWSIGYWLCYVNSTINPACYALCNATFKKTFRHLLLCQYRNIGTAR
Sequence of Dual specificity protein phosphatase 6 (Homo sapiens) (Q16828 whole entry, looked up): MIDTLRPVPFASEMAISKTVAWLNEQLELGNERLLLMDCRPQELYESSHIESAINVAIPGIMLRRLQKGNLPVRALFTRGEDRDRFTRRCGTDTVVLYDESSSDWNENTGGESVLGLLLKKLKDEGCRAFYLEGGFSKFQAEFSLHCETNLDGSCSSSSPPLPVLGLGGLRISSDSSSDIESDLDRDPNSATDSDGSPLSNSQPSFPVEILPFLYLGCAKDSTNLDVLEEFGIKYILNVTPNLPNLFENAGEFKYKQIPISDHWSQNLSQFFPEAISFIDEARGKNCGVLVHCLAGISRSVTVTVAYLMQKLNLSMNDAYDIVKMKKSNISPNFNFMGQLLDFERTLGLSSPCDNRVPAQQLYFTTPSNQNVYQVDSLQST

Structure (SMILES)	cell count [1]	inhibition [1]	inhibition [2]	nuclei count [2] [%]	z-score [3, 10]	z-score [3, 11]	z-score [3, 12]	inhibition [4]	fluorescence slope [5]	NADPH fluorescence slope [6]	fluorescence slope [7]	outcome [8]	inhibition [9]
CNc1oc(-c2cccs2)nc1C#N	683	-0.7% (inactive)	-2.1% (inactive)	144	0.965	0.294	0.102	1.63% (inactive)	-0.0289 (inactive)	-2.3e-05 (inactive)	0.00668 (inactive)	inactive	7.4% (inactive)
CCC(NC(=O)Nc1nccs1)(C(F)(F)F)C(F)(F)F	600	-9% (inactive)	21.5% (inactive)	89	0.356	1.04	-0.804	-11.4% (inactive)	-0.475 (inactive)	-3.1e-05 (inactive)	0.0066 (inactive)	inactive	-12.6% (inactive)
COC(=O)C1CCN(c2nc3ccccc3nc2C(C#N)C(=O)NCCc2ccccc2)CC1 (stereo unspecified)	600	-8.8% (inactive)	-60.5% (inactive)	199	0.0104	-0.0979	-0.225	1.42% (inactive)	-0.356 (inactive)	-5.2e-05 (inactive)	0.00365 (inactive)	inactive	-8.92% (inactive)
CCCCOC(=O)CCc1nc2ccccc2[nH]1	716	-2.4% (inactive)	-50.5% (inactive)	195	-0.361	0.108	1.13	-3.97% (inactive)	-0.484 (inactive)	-5.5e-05 (inactive)	0.00514 (inactive)	inactive	8.4% (inactive)
CCCSc1nc(O)c(C2OC(=O)c3c2ccc(OC)c3OC)c(=O)n1C (stereo unspecified)	560	-1.3% (inactive)	29.6% (inactive)	143	0.566	-0.178	0.157	7.93% (inactive)	-0.415 (inactive)	-3.7e-05 (inactive)	0.00648 (inactive)	inactive	12.4% (inactive)
C/C(NC(=O)c1cccs1)=C1\C(=O)C[C@@H]2[C@H]1C2(C)C	562	-1.6% (inactive)	-127% (inactive)	150	0.211	-0.0395	-0.0984	11.9% (inactive)	-0.392 (inactive)	-6e-05 (inactive)	0.00498 (inactive)	inactive	-3.09% (inactive)
O=C(COc1ccc(F)cc1)OCCN1CCOCC1	565	-8.9% (inactive)	-82.4% (inactive)	135	-1.31	0.0144	2.07	-10.6% (inactive)	-0.449 (inactive)	-0.000116 (inactive)	0.00404 (inactive)	inactive	-2.61% (inactive)
Cc1cc(=O)oc(C)c1C(=O)NC1CC(C)(C)NC(C)(C)C1	688	-8.3% (inactive)	-70.2% (inactive)	160	-0.541	0.659	0.228	-10.1% (inactive)	-0.463 (inactive)	-1.7e-05 (inactive)	0.00552 (inactive)	inactive	6.56% (inactive)
O=C(CC(c1ccco1)S(=O)(=O)c1ccccc1)c1ccc(F)cc1 (stereo unspecified)	585	-2% (inactive)	-105% (inactive)	138	-0.324	0.355	1.32	-14.6% (inactive)	-0.413 (inactive)	-0.000113 (inactive)	0.00466 (inactive)	inactive	28.8% (inactive)
COCCCNC(=O)c1c(N)n(/N=C/c2cccnc2)c2nc3ccccc3nc12	719	4.4% (inactive)	0.4% (inactive)	113	-0.256	0.735	2.99	4.25% (inactive)	-0.253 (inactive)	-3.5e-06 (inactive)	0.00597 (inactive)	inactive	-6.04% (inactive)
CSc1nncc(=O)[nH]1	642	1.5% (inactive)	-96.8% (inactive)	160	0.525	-0.545	-0.327	6.51% (inactive)	-0.452 (inactive)	-4.4e-05 (inactive)	0.00648 (inactive)	inactive	-3.84% (inactive)
Cc1ccc(-c2nn(C)c(=O)c3ccccc23)cc1CN1CCOCC1	424	-0.6% (inactive)	-40.3% (inactive)	145	0.246	0.445	-0.955	6.04% (inactive)	-0.452 (inactive)	-3.3e-05 (inactive)	0.00454 (inactive)	inactive	-2.85% (inactive)
COc1ccccc1C1/C(=C(/O)c2ccc(OC(C)C)cc2)C(=O)C(=O)N1c1cc(C)on1 (stereo unspecified)	437	-8.5% (inactive)	-118% (inactive)	148	1.18	-0.452	-0.964	9.37% (inactive)	-0.438 (inactive)	-0.000335 (active)	0.006 (inactive)	inactive	-0.61% (inactive)
COc1ccc(/C(O)=C2/C(=O)C(=O)N(CCN3CCOCC3)C2c2cccnc2)cc1OC (stereo unspecified)	364	-4.2% (inactive)	-126% (inactive)	151	-0.575	1.61	-0.594	11.9% (inactive)	-0.486 (inactive)	-4.1e-05 (inactive)	0.00405 (inactive)	inactive	-1.91% (inactive)
CCc1[nH]c(=O)c(C#N)c2c1CCCC2	388	-8.1% (inactive)	-57.4% (inactive)	173	-0.973	0.856	2.79	-12.6% (inactive)	-0.495 (inactive)	-0.000126 (inactive)	0.00393 (inactive)	inactive	26.8% (inactive)
COc1ccc(C2C=C(c3ccc(C)cc3)Nc3ncnn32)cc1 (stereo unspecified)	538	0.8% (inactive)	22.6% (inactive)	156	-1.85	1.16	0.377	-3.97% (inactive)	-0.0165 (inactive)	-1.6e-05 (inactive)	0.00462 (inactive)	inactive	2.98% (inactive)
CC1(C)Cc2c(C#N)c(N3CCN(C(=O)c4ccco4)CC3)nc(-c3ccco3)c2CS1	639	-0.1% (inactive)	-82.6% (inactive)	138	-1.4	-0.121	-2.48	-4.27% (inactive)	-0.464 (inactive)	-6.6e-05 (inactive)	0.00584 (inactive)	inactive	3.99% (inactive)
CC(=O)CCn1c(=O)n(CCC(C)=O)c(=O)n(CCC(C)=O)c1=O	352	-1.6% (inactive)	-7% (inactive)	97.7	-1.19	2.07	-0.0971	5.42% (inactive)	-0.512 (inactive)	-4.3e-05 (inactive)	0.00631 (inactive)	inactive	-14.3% (inactive)
COC(=O)NC(Nc1sc2c(c1C(N)=O)CCCC2)(C(=O)OC)C(F)(F)F (stereo unspecified)	713	11.7% (inactive)	-59.3% (inactive)	147	0.143	-0.0847	-0.638	-11.4% (inactive)	-0.431 (inactive)	-7.5e-05 (inactive)	0.00518 (inactive)	inactive	-3.75% (inactive)
Cc1nc(SCC(=O)Nc2ccc3c(c2)OCO3)c(C#N)c2c1CCCC2	490	1.3% (inactive)	-215% (inactive)	145	-0.268	-1.41	0.298	9.37% (inactive)	-0.472 (inactive)	-4e-05 (inactive)	0.00555 (inactive)	inactive	19.8% (inactive)
CCCCN1C(=O)C(O)=C(C(C)=O)C1c1ccc(OC)cc1OC (stereo unspecified)	479	-4.2% (inactive)	-323% (inactive)	189	0.403	-0.372	1.98	-7.28% (inactive)	-0.464 (inactive)	-4.3e-05 (inactive)	0.00466 (inactive)	inactive	-3.96% (inactive)
O=C(Nc1ccccc1)c1cc(N2CCOCC2)nc2ccccc12	667	-1.5% (inactive)	-114% (inactive)	149	1.08	1.33	-0.63	6.51% (inactive)	-0.419 (inactive)	-6.8e-05 (inactive)	0.00579 (inactive)	inactive	-0.488% (inactive)
Cc1nc(NCCO)c(C#N)c2c1COC(C)(C)C2	538	-2.6% (inactive)	-147% (inactive)	132	-0.0329	1.94	-1.24	15.4% (inactive)	-0.464 (inactive)	-3.6e-05 (inactive)	0.0044 (inactive)	inactive	5.51% (inactive)
COC(=O)CSc1nnc(C)c(=O)[nH]1	609	-15.3% (inactive)	-317% (inactive)	138	0.155	1.52	-3.1	-7.86% (inactive)	-0.484 (inactive)	-7.4e-05 (inactive)	0.00545 (inactive)	inactive	-3.96% (inactive)
O=C(O)C1[C@H]2C(=O)N(Cc3cccs3)C[C@]23C=C[C@H]1O3 (stereo partly specified)	598	-10.3% (inactive)	-12.8% (inactive)	189	0.152	1.12	-0.313	6.04% (inactive)	-0.481 (inactive)	-8e-05 (inactive)	0.00643 (inactive)	inactive	-4.98% (inactive)
O=C(O)CCCC(=O)N1CCN(C(c2ccccc2)c2ccccc2)CC1	593	2% (inactive)	16.4% (inactive)	93.4	0.508	0.369	-2.19	-9.53% (inactive)	-0.501 (inactive)	-2.2e-05 (inactive)	0.00548 (inactive)	inactive	-16% (inactive)
N#Cc1c(N)n(CCOC(=O)c2ccc(Cl)cc2)c2nc3ccccc3nc12	617	22.7% (active)	-33.2% (inactive)	95	-0.315	-0.666	-0.586	-2.47% (inactive)	-0.278 (inactive)	-7.1e-06 (inactive)	0.00595 (inactive)	inactive	-2.92% (inactive)
